{"source": "ChEMBL document CHEMBL1136956", "about": "“Identification of 2-aminobenzimidazoles as potent melanin-concentrating hormone 1-receptor (MCH1R) antagonists” (Bioorg Med Chem Lett, 2009)", "key": {"[1]": {"biological_target": "T1, Melanin-concentrating hormone receptor 1 (Homo sapiens, UniProt Q99705)", "T1 sequence (Q99705 whole entry)": "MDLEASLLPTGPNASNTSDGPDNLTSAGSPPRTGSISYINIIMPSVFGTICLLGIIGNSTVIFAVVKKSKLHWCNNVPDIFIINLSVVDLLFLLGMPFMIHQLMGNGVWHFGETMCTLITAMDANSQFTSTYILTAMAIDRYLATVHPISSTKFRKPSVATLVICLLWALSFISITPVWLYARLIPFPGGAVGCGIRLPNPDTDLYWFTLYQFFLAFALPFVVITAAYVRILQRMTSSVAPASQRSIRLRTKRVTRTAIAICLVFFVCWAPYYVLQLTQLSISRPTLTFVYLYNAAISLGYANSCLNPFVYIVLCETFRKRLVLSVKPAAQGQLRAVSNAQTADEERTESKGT", "test": "Displacement of [125I]MCH from human MCH1 receptor expressed in CHO-K1 cells by scintillation counting", "assay_type": "cell-based", "summary_of_the_method": "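Membranes of CHO-K1 cells stably expressing human MCH1R incubated with [125I]-MCH and compound in 50 mM Tris, 10 mM MgCl2, 2 mM EDTA, bacitracin, 0.2% BSA, pH 7.4, 2 h at room temperature. Bound label collected by filtration onto GF/C filters and counted by scintillation. Non-specific binding defined with 1 µM unlabeled MCH. IC50 reported as mean of at least two experiments.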"}, "[2]": {"biological_target": "T1, Melanin-concentrating hormone receptor 1", "test": "Antagonist activity at human MCH1 receptor expressed in CHO-K1 cells assessed as inhibition of MCH-induced intracellular calcium mobilization by FLIPR assay", "assay_type": "functional, cell-based", "summary_of_the_method": "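CHO-K1 cells stably expressing human MCH1R, seeded at 3.0 × 10^4 per well and grown 24 h in DMEM/10% FBS with G418. Cells loaded with Fluo-4 AM plus 2.5 mM probenecid for 1 h at 37 °C, then washed into HBSS/20 mM Hepes/0.5% BSA/2.5 mM probenecid, pH 7.4. Compound added 5 min before MCH; Ca2+ mobilization read on FLIPR. IC50 is mean of ≥2 experiments.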"}, "[3]": {"test": "Intrinsic clearance in rat hepatocytes", "assay_type": "ADME, cell-based, Liver, Hepatocyte"}, "[4]": {"test": "Volume of distribution in rat at 1 mg/kg, iv and 3 mg/kg, po", "assay_type": "ADME, organism-based", "settings": "in vivo", "summary_of_the_method": "(§1)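 Rats dosed at 1 mg/kg IV and 3 mg/kg PO. Clearance, volume of distribution, half-life and oral bioavailability derived from these dosings; mean values, n = 3.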"}, "[5]": {"test": "Clearance in rat at 1 mg/kg, iv and 3 mg/kg, po", "assay_type": "ADME, organism-based", "settings": "in vivo", "summary_of_the_method": "as §1"}, "Rattus norvegicus [6]": {"test_system": "Rattus norvegicus", "test": "Antiobese activity in high fat fed Sprague-Dawley rat assessed as suppression of […] food intake at 10 mg/kg, po", "assay_type": "functional", "summary_of_the_method": "(§2)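 Male SD rats with a 26-gauge guide cannula in the third ventricle, used after ≥1 week recovery. Rats fed high-fat diet ~3 h, then given compound (10 or 30 mg/kg) or vehicle orally. 1 h later MCH (5 µg/head in artificial CSF) was injected ICV, 1 h before dark onset. Food intake measured over 2 h; 15–20 rats per group, versus vehicle/MCH group.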"}, "[7]": {"test": "Plasma concentration in rat at 30 mg/kg, po after 2 hrs", "assay_type": "ADME, organism-based", "parameters": "dose 30 mg/kg, route oral", "summary_of_the_method": "(§3)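 Rats given 30 mg/kg PO; plasma and brain levels determined 2 h post-dose, with brain/plasma ratio taken from these. Mean values, n = 3.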"}, "Rattus norvegicus [8]": {"test_system": "Rattus norvegicus", "test": "Antiobese activity in high fat fed Sprague-Dawley rat assessed as suppression of […] food intake at 30 mg/kg, po", "assay_type": "functional", "summary_of_the_method": "as §2"}, "[9]": {"test": "Half life in rat at 1 mg/kg, iv and 3 mg/kg, po", "assay_type": "ADME, organism-based", "settings": "in vivo", "summary_of_the_method": "as §1"}, "[10]": {"test": "Oral bioavailability in rat at 3 mg/kg", "assay_type": "ADME, organism-based", "settings": "in vivo", "summary_of_the_method": "as §1"}, "[11]": {"test": "Ratio of drug level from brain to plasma in rat at 30 mg/kg, po after 2 hrs", "assay_type": "ADME, organism-based", "parameters": "dose 30 mg/kg, route oral", "settings": "brain and plasma, read-out: BPR", "summary_of_the_method": "as §3"}, "Brain": {"test_system": "Brain", "test": "Drug level in rat brain at 30 mg/kg, po after 2 hrs", "assay_type": "ADME, organism-based", "parameters": "dose 30 mg/kg, route oral", "settings": "in vivo", "summary_of_the_method": "as §3"}}, "data": [{"smiles": "CN1CCC(N(C)c2nc3ccc(NC(=O)CCc4ccc(C(F)(F)F)cc4)cc3[nH]2)CC1", "values": [{"measurement": "IC50", "setting": "[1]", "result": 23, "unit": "nM"}]}, {"smiles": "CN(c1nc2ccc(NC(=O)CCc3ccc(C(F)(F)F)cc3)cc2[nH]1)C1CCCC1", "values": [{"measurement": "IC50", "setting": "[1]", "result": 4, "unit": "nM"}, {"measurement": "IC50", "setting": "[2]", "result": 22, "unit": "nM"}]}, {"smiles": "CCN(C)c1nc2ccc(NC(=O)CCc3ccc(C(F)(F)F)cc3)cc2[nH]1", "values": [{"measurement": "IC50", "setting": "[1]", "result": 19, "unit": "nM"}]}, {"smiles": "CC(C)N(C)c1nc2ccc(NC(=O)CCc3ccc(C(F)(F)F)cc3)cc2s1", "values": [{"measurement": "IC50", "setting": "[1]", "result": "> 750", "unit": "nM"}]}, {"smiles": "CC(C)N(C)c1nc2ccc(NC(=O)CCc3ccc(C(F)(F)F)cc3)cc2[nH]1", "values": [{"measurement": "IC50", "setting": "[1]", "result": 5.9, "unit": "nM"}, {"measurement": "CLint scaled", "setting": "[3]", "result": 32, "unit": "mL/min/kg"}, {"measurement": "IC50", "setting": "[2]", "result": 21, "unit": "nM"}]}, {"smiles": "CC(=O)N1CCC(N(C)c2nc3ccc(NC(=O)CCc4ccc(C(F)(F)F)cc4)cc3[nH]2)C1", "note": "(centres undefined)", "values": [{"measurement": "IC50", "setting": "[1]", "result": 30, "unit": "nM"}]}, {"smiles": "CC(C)N(C)c1nc2ccc(NC(=O)c3cnc(-c4ccc(F)cc4)cn3)cc2[nH]1", "values": [{"measurement": "Vd", "setting": "[4]", "result": 1.2, "unit": "L/kg"}, {"measurement": "IC50", "setting": "[1]", "result": 2.7, "unit": "nM"}, {"measurement": "clearance", "setting": "[5]", "result": 11, "unit": "mL/min/kg"}, {"measurement": "Activity", "setting": "Rattus norvegicus [6]", "result": 32, "unit": "%"}, {"measurement": "concentration at 2 h", "setting": "[7]", "result": 3.9, "unit": "µM"}, {"measurement": "Activity", "setting": "Rattus norvegicus [8]", "result": 72, "unit": "%"}, {"measurement": "half-life", "setting": "[9]", "result": 2.3, "unit": "h"}, {"measurement": "CLint scaled", "setting": "[3]", "result": 10, "unit": "mL/min/kg"}, {"measurement": "bioavailability", "setting": "[10]", "result": 35, "unit": "%"}, {"measurement": "Kp at 2 h", "setting": "[11]", "result": 0.36}, {"measurement": "Drug uptake", "setting": "Brain", "result": 1.4, "unit": "nmol/g"}]}, {"smiles": "CN(C)c1nc2ccc(NC(=O)CCc3ccc(C(F)(F)F)cc3)cc2[nH]1", "values": [{"measurement": "IC50", "setting": "[1]", "result": 12, "unit": "nM"}]}, {"smiles": "CC(C)N(C)c1nc2ccc(NC(=O)c3ccc(-c4ccc(C(F)(F)F)cn4)cc3)cc2[nH]1", "values": [{"measurement": "IC50", "setting": "[1]", "result": 3.1, "unit": "nM"}, {"measurement": "CLint scaled", "setting": "[3]", "result": 16, "unit": "mL/min/kg"}]}, {"smiles": "CN(c1nc2ccc(NC(=O)CCc3ccc(C(F)(F)F)cc3)cc2[nH]1)C1CCOC1", "note": "(centres undefined)", "values": [{"measurement": "IC50", "setting": "[1]", "result": 27, "unit": "nM"}]}, {"smiles": "CC(C)N(C)c1ccc2cc(NC(=O)CCc3ccc(C(F)(F)F)cc3)cnc2n1", "values": [{"measurement": "IC50", "setting": "[1]", "result": 365, "unit": "nM"}]}, {"smiles": "CC(C)N(C)c1nc2ccc(NC(=O)c3cncc(-c4ccc(F)cc4)c3)cc2[nH]1", "values": [{"measurement": "IC50", "setting": "[1]", "result": 900, "unit": "nM"}]}, {"smiles": "CCN(c1nc2ccc(NC(=O)CCc3ccc(C(F)(F)F)cc3)cc2[nH]1)C1CCCCC1", "values": [{"measurement": "IC50", "setting": "[1]", "result": 135, "unit": "nM"}]}, {"smiles": "CC(C)N(C)c1nc2ccc(NC(=O)CCc3ccc(C(F)(F)F)cn3)cc2[nH]1", "values": [{"measurement": "IC50", "setting": "[1]", "result": 41, "unit": "nM"}]}, {"smiles": "CN(c1nc2ccc(NC(=O)CCc3ccc(C(F)(F)F)cc3)cc2[nH]1)C1CC1", "values": [{"measurement": "IC50", "setting": "[1]", "result": 24, "unit": "nM"}]}, {"smiles": "CC(C)N(C)c1ccc2nc(NC(=O)CCc3ccc(C(F)(F)F)cc3)ccc2n1", "values": [{"measurement": "IC50", "setting": "[1]", "result": 375, "unit": "nM"}]}, {"smiles": "CN(c1nc2ccc(NC(=O)CCc3ccc(C(F)(F)F)cc3)cc2[nH]1)C1CCCCC1", "values": [{"measurement": "IC50", "setting": "[1]", "result": 6.7, "unit": "nM"}, {"measurement": "IC50", "setting": "[2]", "result": 27, "unit": "nM"}]}, {"smiles": "CC(C)N(C)c1nc2ccc(NC(=O)c3ncc(-c4ccc(F)cc4)cn3)cc2[nH]1", "values": [{"measurement": "IC50", "setting": "[1]", "result": 15, "unit": "nM"}, {"measurement": "CLint scaled", "setting": "[3]", "result": 9, "unit": "mL/min/kg"}]}, {"smiles": "CC(C)N(C)c1nc2ccc(NC(=O)c3ccc(-c4ccccc4)nc3)cc2[nH]1", "values": [{"measurement": "IC50", "setting": "[1]", "result": 8.8, "unit": "nM"}, {"measurement": "CLint scaled", "setting": "[3]", "result": 12, "unit": "mL/min/kg"}]}, {"smiles": "CC(C)N(C)c1nc2ccc(NC(=O)c3ccc(-c4ccc(F)cc4)nc3)cc2[nH]1", "values": [{"measurement": "IC50", "setting": "[1]", "result": 5.5, "unit": "nM"}, {"measurement": "CLint scaled", "setting": "[3]", "result": 8, "unit": "mL/min/kg"}]}, {"smiles": "O=C(CCc1ccc(C(F)(F)F)cc1)Nc1ccc2nc(N3CCOCC3)[nH]c2c1", "values": [{"measurement": "IC50", "setting": "[1]", "result": 428, "unit": "nM"}]}]}
